Runt-SMMHC FRET: inhibitors of human RUNX1 Runt domain binding to CBFb-SMMHC. AID 1434. Q01196+Q13951. actives 0.74% (n = 220,000). Cerulean-Runt/Venus-CBFb-SMMHC FRET ratio 530/480, 1 h. inhibition, % at 20 µM;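 active means mean inhibition across duplicate retests at 20 µM reaching about 50%, limit read from the data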;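 further: 0% = DMSO wells and 100% = wells with excess untagged CBFb-SMMHC; inhibitors lower the FRET ratio by blocking Runt binding to CBFb-SMMHC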
Runt-CBFb FRET: Runt domain-CBFb interaction inhibition; Q01196+Q13951; Cerulean-Runt/Venus-CBFb FRET ratio 530/480, 1 h; inhibition, % at 20 µM; actives 0.46% (n = 220,000); AID 1496;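 active means inhibition over about 50% at 20 µM in the single-dose screen, limit read from the data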;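 further: 0% = DMSO wells and 100% = excess unlabeled CBFb competitor control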
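Measured by: fluorescence energy transfer, 422 nm excitation, 530/480 nm emission; test system: Cerulean-tagged RUNX1 Runt domain (FRET donor) fusion protein; buffer or medium: Tris pH 7.5 buffer with BSA; compound: one dose, 20 µM compound, 1% DMSO; times: two 1 h room-temperature incubations shielded from light; benchmarks: unlabeled CBFb 5 µM, positive control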
FAS TE block: blocks the thioesterase domain of human fatty acid synthase. P49327. recombinant FAS-TE, OMFH fluorogenic substrate, fluorescence endpoint. inhibition, % at 15 µM. actives 0.67% (n = 360,000);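 active means compounds whose normalised, plate-corrected inhibition of enzyme fluorescence in the single-dose primary screen is 50% or more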;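 further: 0% = DMSO with enzyme and 100% = substrate without enzyme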
RanGTP-Imp inh: inhibitors of RanGTP-importin-beta interaction, primary screen, biochemical, FRET, CFP-Ran, YFP-importin-beta, homogeneous | actives 1.1% (n = 300,000) | inhibition, % (no concentration beside the values) | cell-free CFP-Ran/YFP-importin-beta FRET ratio | AID 2216;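 active means more than half of the replicate wells show a fall in the fluorescence ratio signal beyond about 16%, limit read from the data, passing the limit was not always enough; inconclusive means exactly half of the replicate wells pass the set limit; inactive means fewer than half of replicates pass the limit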;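 further: 0% = DMSO wells and 100% = Ran loaded with GDP instead of GTP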
m-calpain inh: inhibitors of pig calpain II; AID 1236; actives 0.37% (n = 220,000); purified calpain II, fluorogenic peptide substrate, 30 min; inhibition, % at 16 µM;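 active means inhibition above about 50%, limit read from the data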
An asterisk follows results filed as active; i = inactive; ? = inconclusive; . = no result given. The list is not random: actives were taken first. Their share in the collection is about 2.1%.

SMILES	Runt-SMMHC FRET	Runt-CBFb FRET	FAS TE block	RanGTP-Imp inh	m-calpain inh
COc1cccc(CN(C)C(=O)c2ccc(Oc3ccccc3)cc2)c1OC	.	.	15	0	.
CCCCNC(=O)C(C#N)c1nc2ccccc2nc1N1CCCC1 (centres undefined)	67*	13	.	34*	-224
Cc1ccc(-c2noc(CN(C(=O)CCCCCN3C(=O)c4ccccc4C3=O)C(C)C)n2)cc1	-7	-7	30	0	55*
CCOC(=O)/C(C#N)=C1/C=CN(C)C(C)=N1	-6	-1	-1	0	17
N=c1sc2ccccc2n1-c1ccccc1	14	3	-23	35*	-3
CCOc1cccc2cc(C(=O)Nc3nccs3)c(=O)oc12	-3	-2	-7	3	-12
Cc1nc(-c2nc(-c3c(C(=O)NNC(=O)c4ccc(Cl)cc4)noc3C)cs2)cs1	-3	0	14	17*	-27
COC(=O)c1ccc(N2C(=O)C3C4C=CC(CC4)C3C2=O)cc1 (centres undefined)	.	.	-2	6	.
Cc1csc2c(=O)sc(NC(=O)c3ccco3)nc12	59*	34	2	1	10
O=C(O)CCC(=O)N1CCN(c2nc(-c3ccccc3Cl)c3cc(Br)ccc3n2)CC1	85*	36	-14	31*	-161
Cc1onc(-c2ccccc2Cl)c1C(=O)Nc1sc2c(c1C#N)CCC2	8	4	17	45*	19
Cc1ccc(S(=O)(=O)N(C(=O)c2ccncc2)c2ccc(OC(=O)c3ccncc3)c3ccccc23)c(C)c1	36	7	46	-5	18
CCN1CCc2c(sc(NC(=O)Cc3ccccc3)c2C(N)=O)C1	.	.	-4	155*	.
CCCCCCOC(=O)C1=C(C)NC(=O)NC1c1ccc(O)cc1 (centres undefined)	-2	-1	1	3	29
C#CCOc1ccc(C2C(C#N)=C(N)Oc3cc(O)ccc32)cc1 (centres undefined)	.	.	2	67*	.
Cc1ccc(-c2ccc(CCC(=O)O)n2NC(=O)c2cccs2)cc1	63*	32	-4	3	16
N#C/C(=C\c1cccs1)C(=O)Nc1ccccn1	-18	-4	-6	26*	15
COc1ccc(N2C(=O)N(Cc3ccc(C)cc3)c3ccccc3S2(=O)=O)cc1	3	-1	24	1	50*
CC(C)CC(=O)Nc1nnc(SCC(=O)Nc2ccc(F)cc2)s1	2	0	0	1	54*
CC(=O)N/C(=C/C(C)C)c1ccccc1	.	.	-6	.	.
c1ccc2c(NCCCN3CCOCC3)c3ccccc3nc2c1	92*	99*	.	.	-36
Cc1cccc(C(=O)OCCN2CCOCC2)c1	.	.	-3	4	.
CC1CN(c2nc3ccccn3c(=O)c2/C=C(\C#N)C(N)=O)CC(C)O1 (centres undefined)	8	94*	-2	-1	-41
Cc1ccc(Nc2nc3ccccc3nc2-n2nc(C)cc2C)cc1	11	4	18	31*	-18
O=C(CCN1CCC(c2ccc(Cl)s2)=N1)c1ccc(Cl)s1	-9	-9	7	16*	-11
SMILES	Runt-SMMHC FRET	Runt-CBFb FRET	FAS TE block	RanGTP-Imp inh	m-calpain inh
CCOC(=O)c1sc2nc(-c3ccccc3)ccc2c1N	20	5	-1	30*	-79
COc1ccc(N(CC(=O)Nc2ccc(C(C)C)cc2)S(=O)(=O)c2c(C)noc2C)cc1	.	.	26	0	.
COCCNC(=O)CN(c1ccc(F)cc1)S(=O)(=O)c1ccc2c(c1)OCCO2	.	.	-5	-1	.
O=C1CC(NS(=O)(=O)c2cccs2)CN1c1ccc(Cl)cc1 (centres undefined)	.	.	-4	2	.
Cc1ccc(SSc2cc(C)ccc2N)c(N)c1	.	.	-5	-4	.
COc1ccc(OC)c(NC(=O)CN2C(=O)NC(C)(c3ccc4c(c3)OCCO4)C2=O)c1 (centres undefined)	.	.	-5	.	.
CC1CCN(c2nc3ccccc3nc2C(C#N)C(=O)NC2CCCCC2)CC1 (centres undefined)	14	28	.	50*	.
Cc1ccc(Nc2nc(=O)c3cc([N+](=O)[O-])ccc3s2)cc1	-2	2	4	6	15
CCOC(=O)c1cc2c(=O)n3ccccc3nc2n(Cc2ccc(Cl)cc2)c1=N	.	.	8	.	.
Cc1cc(C(=O)COc2cccc3cccnc23)c(C)n1C	-2	4	-19	90*	-8
CNC(=S)NNC(=O)c1ccccc1Cl	2	-1	-4	1	-1
Cc1ccc(C(=O)C(C)N(C(=O)c2ccc(Cl)cc2Cl)N2C(=O)CCCC2=O)cc1 (centres undefined)	1	-1	4	-3	9
Cc1ccc(N/N=C2\CCS(=O)(=O)c3sccc32)cc1	1	1	11	?	54*
Cc1cc(C(=O)NN)c2cc(Br)ccc2n1	-1	2	-4	4	12
CC(=O)Nc1ccc(Cl)cc1C1COC(=O)C1=N (centres undefined)	-8	-6	-7	19*	-3
CCOC(=O)c1cc2c(=O)n3ccccc3nc2n(C)c1=NC(=O)c1c(-c2c(F)cccc2Cl)noc1C	.	.	13	?	.
NNc1nc2c(-c3ccc(Cl)cc3)nnn2c2ccccc12	0	5	-4	-5	-139
N=c1c(C(=O)NC2CCCCC2)cc2c(=O)n3ccccc3nc2n1CC1CCCO1 (centres undefined)	.	.	-5	171*	.
COC(=O)Cc1cc(OC)c(OC)cc1Cc1cc(OC)c(OC)cc1CC(=O)OC	-1	-1	-4	-1	-31
CC(NC(=O)COc1ccccc1Cl)c1ccccc1 (centres undefined)	.	.	-1	-2	.
Cc1nc(C(=O)N2CCc3c([nH]c4ccccc34)C2c2ccccn2)cs1 (centres undefined)	.	.	-6	1	-48
S=C(c1ccc(N2CCCC2)cc1)N1CCCCC1	-3	0	-6	.	64*
COc1ccccc1S(=O)(=O)N(C)C[C@H]1OCc2cnnn2CCCC(=O)N([C@H](C)CO)C[C@@H]1C	.	.	-10	.	.
CC/C(=N\NC(=O)c1nnn(-c2nonc2N)c1CN(C)c1ccccc1)c1ccccc1	.	.	14	?	.
COc1cccc(OC)c1C(=O)OCC(=O)NC1CCCCCC1	.	.	-5	.	.
c1ccc(-c2nc(N3CCCC3)nc3ccccc23)cc1	19	7	0	34*	-31
CC(=O)C1=C(O)C(=O)N(c2ccccn2)C1c1cccc(F)c1 (centres undefined)	.	.	-6	-3	.
O=c1oc2cc(O)ccc2cc1-c1ccccc1	.	.	-5	140*	.
N#Cc1ccc(Oc2ccc(-c3cnc4ccccc4n3)cc2)cc1C#N	-1	1	42	2	6
